Assay [1] addresses T1, A-type voltage-gated potassium channel KCND2 (Homo sapiens) (UniProt Q9NZV8).
T1 sequence (whole entry): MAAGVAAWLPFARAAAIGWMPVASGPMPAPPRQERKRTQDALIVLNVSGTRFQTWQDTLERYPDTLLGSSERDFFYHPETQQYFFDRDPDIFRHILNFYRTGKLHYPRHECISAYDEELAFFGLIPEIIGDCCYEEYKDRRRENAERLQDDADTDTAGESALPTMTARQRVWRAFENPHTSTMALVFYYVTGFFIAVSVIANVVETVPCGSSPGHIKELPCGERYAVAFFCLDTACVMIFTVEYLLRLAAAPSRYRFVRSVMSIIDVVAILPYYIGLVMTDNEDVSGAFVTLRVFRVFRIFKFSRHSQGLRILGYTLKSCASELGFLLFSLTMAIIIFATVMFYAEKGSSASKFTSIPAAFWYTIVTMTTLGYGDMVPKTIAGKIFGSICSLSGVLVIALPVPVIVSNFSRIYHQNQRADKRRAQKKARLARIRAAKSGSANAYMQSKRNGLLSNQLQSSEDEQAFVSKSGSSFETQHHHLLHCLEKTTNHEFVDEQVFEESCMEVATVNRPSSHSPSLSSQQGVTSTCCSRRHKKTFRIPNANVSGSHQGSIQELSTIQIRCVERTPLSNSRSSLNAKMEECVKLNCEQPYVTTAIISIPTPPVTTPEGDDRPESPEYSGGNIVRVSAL
In words: Inhibition of Kv4.2 channel inactivation expressed in xenopus oocytes at 30 uM by voltage clamp assay. Format: cell-based. Conditions: Oocyte.

Assay [2] has as its target T2, Voltage-gated potassium channel subfamily A member 1/beta-1 (Homo sapiens, UniProt Q09470+Q14722). In words: Inhibition of Kv1.1/Kvbeta1 N terminal chimera channel inactivation expressed in xenopus oocytes at 50 uM by voltage clamp assay. To be noted: Oocyte. More on the design: scale not given: the % may be the effect or the level left. Format: cell-based. A digest of the protocol: (§1)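 Stage V–VI Xenopus oocytes injected with ~0.5–5 ng mRNA and kept 1–4 days in ND-96 (pH 7.6). Either Kv1.1 plus Kvβ1 RNA at 1:160, or a chimera (Kvβ1 residues 1–70 fused through a Ser to Kv1.1 N-terminus). Two-electrode clamp in perfused ND-96 with 3 M KCl electrodes. Held at −80 mV, stepped 200 ms to +50 mV. Disinactivation = 100·Iss/Ipeak, ≥3 experiments, mean ± SEM. EC50 from logistic fit.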

Assay [3] has as its target T3, Potassium voltage-gated channel subfamily A member 1 (Homo sapiens, UniProt Q09470). In words: Inhibition of Kvbeta-1-mediated inactivation of Kv1.1 channel expressed in xenopus oocytes at 50 uM by voltage clamp assay. It is filed as cell-based. Also on record: scale not given: the % may be the effect or the level left. Conditions: Oocyte. A digest of the protocol: as §1

For assay [4], the target named is T3, Potassium voltage-gated channel subfamily A member 1. In words: Inhibition of Kvbeta-1-mediated inactivation of Kv1.1 channel expressed in xenopus oocytes by voltage clamp assay. Format: cell-based, Oocyte. A digest of the protocol:
as §1

In assay [5] the target is T4, Potassium voltage-gated channel subfamily A member 4 (Homo sapiens, UniProt P22459). In words: Inhibition of Kv1.4 channel inactivation expressed in xenopus oocytes by voltage clamp assay. Format: cell-based, Oocyte. The method in brief: (§2)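 Kv1.4 expressed in stage V–VI Xenopus oocytes and recorded 1–4 days after injection. Two-electrode voltage clamp in perfused ND-96 (pH 7.6), held at −80 mV with 200 ms steps to +50 mV. Compound up to 50 µM, current followed 2–8 min after application. Disinactivation = 100·Iss/Ipeak, three experiments.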
T4 sequence (P22459 whole entry, the tested form may be a part): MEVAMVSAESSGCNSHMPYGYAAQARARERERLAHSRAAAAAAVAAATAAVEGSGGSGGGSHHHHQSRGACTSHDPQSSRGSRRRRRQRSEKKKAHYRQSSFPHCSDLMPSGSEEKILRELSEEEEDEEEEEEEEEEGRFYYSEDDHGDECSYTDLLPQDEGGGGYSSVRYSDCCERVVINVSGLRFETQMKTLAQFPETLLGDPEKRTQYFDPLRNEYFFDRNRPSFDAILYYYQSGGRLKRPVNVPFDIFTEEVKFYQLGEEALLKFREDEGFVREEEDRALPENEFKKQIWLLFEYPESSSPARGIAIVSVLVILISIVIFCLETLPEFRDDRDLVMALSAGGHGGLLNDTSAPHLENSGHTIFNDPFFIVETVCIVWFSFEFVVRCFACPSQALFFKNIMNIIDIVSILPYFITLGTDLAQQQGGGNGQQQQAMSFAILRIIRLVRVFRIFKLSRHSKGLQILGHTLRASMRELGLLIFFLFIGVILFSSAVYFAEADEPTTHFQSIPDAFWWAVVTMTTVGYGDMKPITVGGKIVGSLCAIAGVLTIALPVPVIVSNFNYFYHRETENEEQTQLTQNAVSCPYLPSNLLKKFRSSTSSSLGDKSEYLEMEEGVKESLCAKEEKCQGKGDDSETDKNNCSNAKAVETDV

Assay [6] addresses T2, Voltage-gated potassium channel subfamily A member 1/beta-1. In words: Inhibition of Kv1.1/Kvbeta1 N terminal chimera channel inactivation expressed in xenopus oocytes by voltage clamp assay. It is filed as cell-based, Oocyte. A digest of the protocol: as §1
Assay [7] concerns the target T3, Potassium voltage-gated channel subfamily A member 1. In words: Inhibition of Kvbeta-1-mediated inactivation of Kv1.1 channel expressed in xenopus oocytes at 200 uM by voltage clamp assay. It is filed as cell-based. Also on record: scale not given: the % may be the effect or the level left. Conditions: Oocyte.
Assay [8] deals with Mus musculus. In words: Anticonvulsant activity in ip dosed CF1 mouse assessed as inhibition of pentylenetetrazole-induced seizure. Format: functional. The method in brief: (§3)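 Male CF-1 mice, 20–25 g, free access to food and water. Compound in 2% Tween 80/1% methylcellulose/saline given ip 30 min before PTZ 85 mg/kg sc. Mice observed 30 min in individual chambers. Groups of eight scored for presence or absence of clonic seizure (forelimb and hindlimb paddling with loss of righting). ED50 in mg/kg, or number of mice seizing out of eight.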

Assay [9] concerns the target T4, Potassium voltage-gated channel subfamily A member 4. In words: Inhibition of Kv1.4 channel inactivation expressed in xenopus oocytes at 50 uM by voltage clamp assay. Format: cell-based. More on the design: scale not given: the % may be the effect or the level left. To be noted: Oocyte. A digest of the protocol:
as §2

For assay [10], the target named is T3, Potassium voltage-gated channel subfamily A member 1. In words: Inhibition of Kvbeta-1-mediated inactivation of Kv1.1 channel expressed in xenopus oocytes at 150 uM by voltage clamp assay. Format: cell-based. Also on record: scale not given: the % may be the effect or the level left. To be noted: Oocyte.
Assay [11] relates to Mus musculus. In words: Anticonvulsant activity in CF1 mouse assessed as inhibition of pentylenetetrazole-induced seizure at 100 mg/kg, ip. Format: functional, organism-based. Also on record: dose 100 mg/kg. The method in brief:
as §3

The target in assay [12] is T3, Potassium voltage-gated channel subfamily A member 1. In words: Inhibition of Kv-beta-1 mediated inactivation of Kv1.1 channel assessed as intracellular calcium accumulation in Tsa201 cells at 50 uM by FLIPR assay. It is filed as cell-based. The method in brief: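 Tsa201 cells plated at 50,000/well and used the following day. Loaded with 3 µM Fluo-4 AM in HBSS with 2.5 mM probenecid, 60 min at 37 °C, then washed into calcium-free HBSS. Baseline read 5 s, compound added at final 50 µM (A23187 reference at 10 µM), fluorescence followed 3 min. Signal normalized to background. BAPTA-AM 10 µM counter-check for autofluorescence.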
In general terms: A change in cytosolic calcium serves as a functional read-out for many receptors and channels.

Assay [13] shares this target. In words: Inhibition of Kv-beta-1 mediated inactivation of Kv1.1 channel assessed as intracellular calcium accumulation in Tsa201 cells at 50 uM by FLIPR assay.

The source made the active and inactive calls. The rule behind the calls is not given here.

T3 sequence (Q09470 whole entry): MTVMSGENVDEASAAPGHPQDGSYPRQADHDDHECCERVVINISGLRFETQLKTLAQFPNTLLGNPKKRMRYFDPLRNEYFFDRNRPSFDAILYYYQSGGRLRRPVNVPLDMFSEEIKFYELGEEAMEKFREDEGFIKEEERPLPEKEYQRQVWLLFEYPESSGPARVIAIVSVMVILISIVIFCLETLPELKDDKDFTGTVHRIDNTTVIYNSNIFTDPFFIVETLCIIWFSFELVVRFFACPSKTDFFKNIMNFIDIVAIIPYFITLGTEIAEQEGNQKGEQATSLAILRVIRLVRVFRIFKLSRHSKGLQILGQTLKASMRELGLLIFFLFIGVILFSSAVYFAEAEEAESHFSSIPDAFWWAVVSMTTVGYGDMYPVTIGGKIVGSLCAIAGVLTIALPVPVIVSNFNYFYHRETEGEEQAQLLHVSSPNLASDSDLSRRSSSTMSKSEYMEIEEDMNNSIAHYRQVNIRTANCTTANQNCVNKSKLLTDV
T2 sequence (Q09470 whole entry, the tested form may be a part): as the sequence (Q09470 whole entry) above
T2 sequence (Q14722 whole entry, the tested form may be a part): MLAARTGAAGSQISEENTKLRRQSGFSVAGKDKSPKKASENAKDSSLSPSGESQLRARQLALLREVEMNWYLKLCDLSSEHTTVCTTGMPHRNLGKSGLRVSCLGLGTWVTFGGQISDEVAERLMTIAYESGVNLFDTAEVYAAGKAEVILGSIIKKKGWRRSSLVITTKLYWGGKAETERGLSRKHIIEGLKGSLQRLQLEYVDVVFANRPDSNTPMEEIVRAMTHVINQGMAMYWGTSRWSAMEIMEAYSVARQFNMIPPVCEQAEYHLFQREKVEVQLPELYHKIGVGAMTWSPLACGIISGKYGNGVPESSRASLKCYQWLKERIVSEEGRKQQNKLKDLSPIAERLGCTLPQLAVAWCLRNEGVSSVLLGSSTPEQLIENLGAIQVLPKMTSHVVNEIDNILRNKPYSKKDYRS

On to `CC1(c2ccccc2)NC(=O)N(C(=O)/C=C/c2ccc(F)cc2)C1=O` (stereo not drawn), for which, in assay [1], the result was inactive. In addition, the values for the Activity in assay [2] and in [3] were 34% and 52.5%, respectively.

On to `O=[N+]([O-])C1(Br)COC(c2ccccc2)OC1` (stereo not drawn), for which the result in assay [1] was inactive. Also, the EC50 in assay [4] worked out at 7.1 µM; in [5], 1300 nM; in assay [6], 8.9 µM.

For `CC1(C)CC(=O)C(C(=O)Nc2cccc(C(F)(F)F)c2)C(=O)C1`, in assay [1], the outcome was inactive. Also, the Activity was determined as 40% in assay [7] and 18.5% in [3]. Further, in assay [8], the ED50 is 32 mg/kg.

With `CC1(C)CC(=O)C(C(=O)Nc2ccc(Cl)cc2C(F)(F)F)C(=O)C1`, the values for the Activity in assay [9] and in assay [10] were 5% and 45%, respectively. Besides, in assay [1], the result was inactive. For the same compound, the ED50 in [8] is 66 mg/kg.

Consider `O=C(Nc1ccc([N+](=O)[O-])cc1)C1C(=O)C2=C(CCCC2)C1=O`, for which the result in [1] and in assay [11] was inactive. The outcome in [12] and in assay [13] was Active. In assay [3], this compound displayed an Activity of 96.3%.

Regarding `CC1(C)OCC(Br)([N+](=O)[O-])CO1`, in assay [1], the outcome was inactive. Further, the EC50 in assay [4] came out at 4.3 µM; in [5], 2300 nM; in assay [6], 16.7 µM. Further, in assay [8], the ED50 was 139 mg/kg.

Turning to `C[C@@]1(c2ccccc2)NC(=O)N(C(=O)C2=Cc3cc(Cl)ccc3OC2)C1=O`, the result in [1] was inactive. Moreover, the Activity worked out at 37% in assay [2] and 18.8% in [3].

The term EC50 denotes the midpoint of the concentration-response curve. Usually ED50 stands for the dose that gives a 50% effect, or the effect in half of the subjects.

The values are drawn from ChEMBL document CHEMBL1143977, “Disruption of Kv1.1 N-type inactivation by novel small molecule inhibitors (disinactivators)” (Bioorg Med Chem, 2008).
